Screening data deposited in PubChem BioAssay by several laboratories.
S1P4 agonist = S1P4 receptor agonists, primary screen, cell-based; 220,000 tested, 0.35% active; AID 1509, 2009; Sphingosine 1-phosphate receptor 4 (Homo sapiens), O95977; S1P4-expressing cell line, agonist reporter assay; activation, % at 4.98 µM; in the data active means activation above about 11%
MDM2 E3 inh = MDM2-luciferase reporter signal enhancers, primary screen, MDM2 E3 ligase inhibitor project, cell-based, luminescence, 1536-well; E3 ubiquitin-protein ligase Mdm2 (Homo sapiens), Q00987; 210,000 tested, 0.11% active; cell-based MDM2 ubiquitination luciferase reporter, 2 h; 0 = plate control, 100 = twice control, blank-subtracted; AID 1230, 2008; signal enhancement, % at 5 µM;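 active means signal enhancement of 30% or more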;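 further: luminescence tracks abundance of the self-degrading MDM2-luciferase fusion protein; higher signal means inhibition of MDM2 E3 ligase activity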
Target sequence (Q00987 whole entry, looked up, the tested form may be a part): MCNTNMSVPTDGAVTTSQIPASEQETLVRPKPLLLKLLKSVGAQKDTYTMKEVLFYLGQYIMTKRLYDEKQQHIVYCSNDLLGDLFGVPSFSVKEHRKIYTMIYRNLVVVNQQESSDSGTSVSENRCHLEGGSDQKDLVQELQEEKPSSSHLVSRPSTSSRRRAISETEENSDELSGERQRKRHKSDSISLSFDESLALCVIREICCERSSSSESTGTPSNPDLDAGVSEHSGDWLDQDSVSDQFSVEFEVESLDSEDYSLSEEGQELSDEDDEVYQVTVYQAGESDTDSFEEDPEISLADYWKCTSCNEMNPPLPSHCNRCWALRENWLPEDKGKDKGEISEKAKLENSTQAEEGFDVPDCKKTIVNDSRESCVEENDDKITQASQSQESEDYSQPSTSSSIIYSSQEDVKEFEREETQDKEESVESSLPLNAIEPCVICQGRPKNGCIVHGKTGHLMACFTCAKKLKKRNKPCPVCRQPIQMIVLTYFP
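Material: Stable MDM2–luciferase fusion reporter cells | Amount: 2000 cells seeded into each well | Dosing: One concentration, 5 µM, with 0.2% DMSO | Incubation: 4 h cell settling then 2 h compound exposure, 37 °C | Measured by: Luciferase luminescence | Read-out basis: % enhancement relative to plate controls after blank subtraction | Benchmarks: Control and blank well means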
S1P4 antagonist = S1P4 receptor antagonists, primary screen, cell-based | AID 1510, 2009 | 220,000 tested, 0.26% active | inhibition, % at 4.98 µM | S1P4-expressing cells, antagonist mode, reporter read-out | Sphingosine 1-phosphate receptor 4 (Homo sapiens), O95977; in the data active means inhibition above about 29%
L major viab = Leishmania major promastigote growth inhibition, primary screen. Leishmania major promastigotes, resazurin fluorescence viability. inhibition, % at 10 µM. 200,000 tested, 9% active. AID 1063, 2008; in the data active means inhibition above about 50%;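 further: promastigotes grown with compound for 44 hours at 28 °C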
S1P3 antag-1 = S1P3 receptor antagonists, primary screen, cell-based. Sphingosine 1-phosphate receptor 3 (Homo sapiens), Q99500. CHO S1P3 NFAT-BLA reporter, FRET fluorescence, antagonist mode. inhibition, % at 4.98 µM. 170,000 tested, 0.27% active. AID 485, 2006;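 active means inhibition above the plate cutoff, the mean inhibition of test wells on that plate plus 3 SD, cut at about 28% in these data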;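 further: cells challenged with S1P at its EC80 of 0.8 µM; blue over green emission ratio from cleaved BLA substrate after 4 h stimulation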
S1P3 antag-2 = S1P3 receptor antagonists, retest, confirmation, cell-based; shares compounds with S1P3 antag-1; CHO S1P3 NFAT-BLA reporter, FRET, antagonist mode; 240 tested, 30% active; AID 1429, 2008; inhibition, % at 4.98 µM;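 active means inhibition above the hit threshold that was computed for the earlier primary screen, cut at about 30% in these data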
L major 1uM = Leishmania major promastigote growth inhibition, confirmation, 1 µM repeat of primary hits; shares compounds with L major viab; inhibition, % at 1 µM; AID 1258, 2008; 1,100 tested, 13% active; L. major promastigote growth, resazurin fluorescence, 48 h;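 active means inhibition above about 50% in both repeat tests, limit read from the data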
S1P4 antag cf = S1P4 receptor antagonists, human, confirmation, cell-based | shares compounds with S1P4 antagonist | S1P4-expressing cell line, antagonist mode, reporter read-out | inhibition, % at 4.98 µM | 520 tested, 71% active | AID 1524, 2009; in the data active means inhibition above about 30%
S1P1 antagonist = S1P1 receptor antagonists, human, counter-screen for S1P4 antagonist project, cell-based; shares compounds with S1P4 antagonist; cell-based S1P1 antagonist counterscreen, inhibition; inhibition, % at 4.98 µM; 520 tested, 37% active; in the data active means inhibition above about 40%;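 further: receptor stimulated with S1P near its EC80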
Of the large screens only hits and unclear results are named; the others gave an inactive call (follow-up assays come after a bar, where shown); ! = not active in a repeat. Many of the other results were omitted from the sample, so hits are more common in it than they were.

COc1ccc(C(=O)c2ccc(N3CCOCC3)c([N+](=O)[O-])c2)cc1	none
Clc1ccc2nnnc(-c3ccccc3)c2c1	L major viab 85.7 | L major 1uM inactive
O=C(NN1C(=O)c2ccccc2NC1c1ccccn1)c1ccccc1 (configuration not stated)	none
CCOc1ccc(NC(=O)C(c2ccccn2)N(C(=O)CCl)c2ccc(F)cc2)cc1 (configuration not stated)	none
CC1CCCN(C(=O)CN2CCC(c3nc4ccc(Cl)cc4[nH]3)CC2)C1 (configuration not stated)	none (no result: MDM2 E3 inh, L major viab)
COc1cc2ccccc2cc1C(=O)NCC(c1cccs1)N(C)C (configuration not stated)	none
Cn1nc(-c2ccccn2)nc2c(=O)n(C)c(=O)nc1-2	S1P4 antagonist 104, S1P3 antag-1 81 (no result: MDM2 E3 inh, L major viab) | S1P3 antag-2 90
COc1cnc(-c2ccccn2)nc1NC(C)C	L major viab 100, S1P3 antag-1 29 | S1P3 antag-2 inactive
CCCCNc1ccc2c3c(cccc13)C(=O)N(CCCC)C2=O	S1P4 antagonist 45, S1P3 antag-1 47 (no result: L major viab) | S1P3 antag-2 59 | S1P4 antag cf 67 | S1P1 antagonist 98
O=C(CSCCO)Nc1ccc(C23CC4CC(CC(C4)C2)C3)cc1	none (no result: S1P3 antag-1)
CC(C)(C)OC(=O)CC[C@@H](C(=O)N1CCN(C(=O)OC(C)(C)C)CC1)n1cc(C(CO)NC(=O)OC(C)(C)C)nn1 (some centres not stated)	none (no result: MDM2 E3 inh)
Clc1ccccc1C1=CC(c2ccco2)n2ncnc2N1 (configuration not stated)	S1P3 antag-1 32 (no result: L major viab) | S1P3 antag-2 inactive
CC(C)NC(=O)NC(=O)COC(=O)c1cccc(S(=O)(=O)N2CCCCC2)c1	none
CNC(=O)COc1ncnc2sccc12	none (no result: S1P3 antag-1)
CC(CCc1ccccc1)NCc1ccncc1 (configuration not stated)	L major viab 88.5 | L major 1uM inactive
c1cnc2c(c1)ccc1cccnc12	L major viab 100.4 | L major 1uM 52.5!
CCCc1nc2c(=O)n(C)c(=O)nc-2n(C)n1	S1P4 antagonist 54, L major viab 101, S1P3 antag-1 72 | S1P3 antag-2 107 | L major 1uM 94 | S1P4 antag cf 89 | S1P1 antagonist 56
CC1C(c2ccccc2)N(C)C(c2ccccc2)CC1(O)c1ccc(F)cc1 (configuration not stated)	S1P3 antag-1 31 | S1P3 antag-2 48
Cc1onc(-c2c(Cl)cccc2Cl)c1C(=O)N1CCCc2ccccc21	L major viab 92.2 (no result: S1P3 antag-1) | L major 1uM inactive
COC(=O)c1scc2c(=O)cc(C(F)(F)F)[nH]c12	S1P4 antagonist 35, S1P3 antag-1 32 (no result: L major viab) | S1P3 antag-2 inactive | S1P4 antag cf 69 | S1P1 antagonist 51
CCOC(=O)/C(=N\Nc1ccccc1Cl)N(C)C1CCCCC1	none
CCOC(=O)C1CCCN(S(=O)(=O)c2ccc(S(=O)(=O)N(CC)CC)cc2)C1 (configuration not stated)	S1P3 antag-1 48 | S1P3 antag-2 inactive
CCCCNC(=O)COC(=O)c1c2c(nc3ccccc13)/C(=C/c1cccs1)CC2	S1P3 antag-1 37 | S1P3 antag-2 inactive
Cc1sc2nc(CN(Cc3cccs3)C(=O)NC3CCCCC3)[nH]c(=O)c2c1C	L major viab 53.2 | L major 1uM inactive
CC(C)(C)NC(=S)N/N=C\c1ccc(-c2ccc([N+](=O)[O-])cc2)o1	S1P4 antagonist 45, S1P3 antag-1 70 (no result: L major viab) | S1P3 antag-2 73 | S1P4 antag cf 83 | S1P1 antagonist 134
COc1ccc(N2CCN(C(CNC(=O)C(=O)NCc3ccc4c(c3)OCO4)c3ccco3)CC2)cc1 (configuration not stated)	none
COc1cnc(-c2ccccn2)nc1Oc1ccc(F)cc1F	S1P3 antag-1 29 | S1P3 antag-2 inactive
